Measurements from ChEMBL document CHEMBL1137637, “Quinuclidine derivatives as potential antiparasitics” (Antimicrob Agents Chemother, 2007).
pIC50: −log10 of the molar value. In brackets after ≈: the same amount, converted by molar mass.

Experiments:
L6 = assay: Cytotoxicity against rat L6 cells after 72 hrs by resazurin assay; assay type: cell-based; conditions: L6, 72 h
In short: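 L-6 cells seeded at 4 × 10⁴ cells/ml in RPMI 1640 with 10% FBS and 2 mM L-glutamine. After 24 h, medium replaced with serial drug dilution and incubated for 72 h at 37°C in 5% CO2. Resazurin added for 2–4 h, fluorescence read at ex 536/em 588 nm. IC50 from sigmoidal curve. Duplicate, with an independent repeat for actives.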

Leishmania amazonensis [1] = assay: Inhibition of sterol biosynthesis in Leishmania mexicana amazonensis promastigotes assessed as reduction in endogenous cholesta-5,7,24-trien-3beta-ol level at 10 uM after 96 hrs by gas-liquid chromatography; assay type: functional; design: scale not given: the % may be the effect or the level left
In short: (§1)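 L. mexicana promastigotes exposed to compound for 96 h. Total lipids extracted and neutral sterols separated from polar lipids by silicic acid column chromatography. Sterols analysed by TLC and by quantitative capillary gas-liquid chromatography with mass spectrometry. Composition expressed as mass % of free sterols, compared with untreated control.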

Plasmodium falciparum = assay: Antiplasmodial activity after 48 hrs against chloroquine and pyrimethamine-resistant Plasmodium falciparum K1 in human erythrocytes by [3H]hypoxanthine uptake; assay type: functional, organism-based
In short: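 P. falciparum K1 in human red cells in RPMI 1640 with 5% Albumax, exposed to serial drug dilutions. Incubated 48 h at 37°C under reduced oxygen, then 0.5 μCi [³H]hypoxanthine per well for 24 h more. Cells harvested onto glass-fibre filters and counted by scintillation. Result expressed as % of untreated control, with IC50 from sigmoidal curve. Duplicate, plus an independent repeat for actives.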

[2] = test system: Trypanosoma brucei rhodesiense; assay: Trypanocidal activity against Trypanosoma brucei rhodesiense STIB 900 bloodstream form after 72 hrs by resazurin assay; assay type: functional, organism-based; conditions: STIB 900, 72 h
In short: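 T. b. rhodesiense STIB 900 bloodstream forms in MEM with 2-mercaptoethanol and 15% heat-inactivated horse serum, with serial drug dilutions. Incubated 72 h at 37°C in 5% CO2. Resazurin added for 2–4 h more, fluorescence read at ex 536/em 588 nm. IC50 from sigmoidal curve. Duplicate, with an independent repeat for actives.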

Leishmania amazonensis [3] = assay: Inhibition of sterol biosynthesis in Leishmania mexicana amazonensis promastigotes assessed as reduction in endogenous 5-dehydro episterol level at 10 uM after 96 hrs by gas-liquid chromatography; assay type: functional; design: scale not given: the % may be the effect or the level left; in short: as §1
Leishmania donovani = assay: Antileishmanial activity against Leishmania donovani MHOM/ET/67/L82 axenic amastigotes after 72 hrs by resazurin assay; assay type: functional, organism-based; conditions: MHOM/ET/67/L82, 72 h
In short: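 L. donovani MHOM/ET/67/L82 amastigotes grown axenically at 37°C in synthetic minimal medium at pH 5.4 with 10% heat-inactivated FBS under 5% CO2. 1 × 10⁵ amastigotes per well with seven threefold dilutions, 30 to 0.041 μg/ml. After 72 h, resazurin added for 2–4 h more. Fluorescence read at ex 536/em 588 nm. IC50 taken from sigmoidal curve. Run in duplicate, with an independent repeat for actives.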

Trypanosoma cruzi = assay: Antitrypanosomal activity against trypomastigotes of Trypanosoma cruzi Tulahuen C2C4 containing lacZ gene in rat L6 cells after 4 days by chlorophenol red-beta-D-galactopyranoside/Nonidet assay; assay type: functional, organism-based; conditions: Tulahuen C2C4, L6, 96 h
In short: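 L-6 rat myoblasts seeded at 2,000 cells/well in RPMI 1640 with 10% FBS and 2 mM L-glutamine. After 24 h, 5,000 T. cruzi Tulahuen C2C4 lacZ trypomastigotes added with serial drug dilution. Incubated at 37°C in 5% CO2 for 4 days. CPRG/Nonidet substrate added and colour read at 540 nm after 2–4 h. IC50 from sigmoidal curve. Duplicate determinations.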

Leishmania amazonensis [4] = assay: Antileishmanial activity against Leishmania mexicana amazonensis promastigotes by trypan blue exclusion method; assay type: functional, organism-based
In short: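 L. mexicana amazonensis promastigotes cultured in liver infusion-tryptose medium with lactalbumin and 10% FCS at 26°C, unagitated. Cultures started at 2 × 10⁶ cells/ml and drug added at 0.5–1 × 10⁷ cells/ml. Density counted by electronic particle counter and hemocytometer. Viability by trypan blue exclusion. Triplicate growth experiments.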

Leishmania amazonensis [5] = assay: Inhibition of sterol biosynthesis in Leishmania mexicana amazonensis promastigotes assessed as reduction in endogenous episterol level at 10 uM after 96 hrs by gas-liquid chromatography; assay type: functional; design: scale not given: the % may be the effect or the level left; in short: as §1
[6] = molecular target: T1, Farnesyltransferase, putative (Leishmania major, UniProt Q4Q5W4); assay: Inhibition of Leishmania major recombinant squalene synthase expressed in Escherichia coli by liquid scintillation counter
T1 sequence (Q4Q5W4 whole entry): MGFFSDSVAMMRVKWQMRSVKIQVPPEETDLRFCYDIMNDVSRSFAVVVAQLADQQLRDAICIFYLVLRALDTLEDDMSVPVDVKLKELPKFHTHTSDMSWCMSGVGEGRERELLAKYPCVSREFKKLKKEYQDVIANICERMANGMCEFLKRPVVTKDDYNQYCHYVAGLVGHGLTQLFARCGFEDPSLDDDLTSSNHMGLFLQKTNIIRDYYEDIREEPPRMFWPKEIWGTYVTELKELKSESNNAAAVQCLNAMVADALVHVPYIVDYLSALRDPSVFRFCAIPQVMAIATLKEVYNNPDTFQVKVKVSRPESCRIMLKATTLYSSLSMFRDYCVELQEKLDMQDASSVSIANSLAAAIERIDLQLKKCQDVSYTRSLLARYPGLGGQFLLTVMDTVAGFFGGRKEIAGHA
In short: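 Soluble E. coli extract expressing L. major SQS truncated by 16 N-terminal and 40 C-terminal residues. Buffer: 50 mM phosphate pH 7.4, 20 mM MgCl2, 5 mM CHAPS, 1% Tween 80, 10 mM DTT, BSA, 0.25 mM NADPH, and a glucose-6-phosphate/G6PDH regenerating system. Substrate 0.5 μM radiolabelled farnesyl pyrophosphate. Squalene band counted by scintillation. IC50 from hyperbolic plot of five concentrations in duplicate, usually run twice.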

Leishmania amazonensis [7] = assay: Inhibition of sterol biosynthesis in Leishmania mexicana amazonensis promastigotes assessed as reduction in endogenous cholesta-7,24-dien-3beta-ol level at 10 uM after 96 hrs by gas-liquid chromatography; assay type: functional; design: scale not given: the % may be the effect or the level left; in short: as §1
Leishmania amazonensis [8] = assay: Inhibition of sterol biosynthesis in Leishmania mexicana amazonensis promastigotes assessed as reduction in exogenous cholesterol level at 10 uM after 96 hrs by gas-liquid chromatography; assay type: functional; design: scale not given: the % may be the effect or the level left; in short: as §1
Leishmania amazonensis [9] = assay: Inhibition of sterol biosynthesis in Leishmania mexicana amazonensis promastigotes assessed as reduction in endogenous 5-dehydro episterol level at 1 uM after 96 hrs by gas-liquid chromatography; assay type: functional; design: scale not given: the % may be the effect or the level left; in short: as §1
Leishmania amazonensis [10] = assay: Inhibition of sterol biosynthesis in Leishmania mexicana amazonensis promastigotes assessed as reduction in endogenous episterol level at 1 uM after 96 hrs by gas-liquid chromatography; assay type: functional; design: scale not given: the % may be the effect or the level left; in short: as §1
Leishmania amazonensis [11] = assay: Inhibition of sterol biosynthesis in Leishmania mexicana amazonensis promastigotes assessed as reduction in exogenous cholesterol level at 1 uM after 96 hrs by gas-liquid chromatography; assay type: functional; design: scale not given: the % may be the effect or the level left; in short: as §1
Leishmania amazonensis [12] = assay: Inhibition of sterol biosynthesis in Leishmania mexicana amazonensis promastigotes assessed as reduction in exogenous cholesterol level at 3 uM after 96 hrs by gas-liquid chromatography; assay type: functional; design: scale not given: the % may be the effect or the level left; in short: as §1
Leishmania amazonensis [13] = assay: Inhibition of sterol biosynthesis in Leishmania mexicana amazonensis promastigotes assessed as reduction in endogenous episterol level at 3 uM after 96 hrs by gas-liquid chromatography; assay type: functional; design: scale not given: the % may be the effect or the level left; in short: as §1
Leishmania amazonensis [14] = assay: Inhibition of sterol biosynthesis in Leishmania mexicana amazonensis promastigotes assessed as reduction in endogenous 5-dehydro episterol level at 3 uM after 96 hrs by gas-liquid chromatography; assay type: functional; design: scale not given: the % may be the effect or the level left; in short: as §1

## OC[C@@H]1CC2CCN1C[C@@H]2C#Cc1ccccc1 (stereo partly drawn)
L6
  pIC50: 4.13
Leishmania amazonensis [1]
  Activity: 2%
Plasmodium falciparum
  pIC50: 5.48
[2]
  pIC50: 4.89
Leishmania amazonensis [3]
  Activity: 63%
Leishmania donovani
  pIC50: < 3.91
Trypanosoma cruzi
  pIC50: 5.09
Leishmania amazonensis [4]
  MIC: > 10 µM
Leishmania amazonensis [5]
  Activity: 13.2%
[6]
  pIC50: < 6.00
Leishmania amazonensis [7]
  Activity: 3.9%
Leishmania amazonensis [8]
  Activity: 17.9%

## OC1(C#Cc2ccc(OCc3ccccc3)cc2)CN2CCC1CC2 (stereo not drawn)
L6
  pIC50: 4.35
Leishmania amazonensis [9]
  Activity: 17%
Leishmania amazonensis [10]
  Activity: 8.4%
Leishmania amazonensis [11]
  Activity: 74.6%
Plasmodium falciparum
  pIC50: 5.72
[2]
  pIC50: 5.72
Leishmania donovani
  pIC50: 5.49
Trypanosoma cruzi
  pIC50: 5.02
Leishmania amazonensis [4]
  MIC: 1 µM (≈ 0.333 µg/mL)
Leishmania amazonensis [12]
  Activity: >99%

## OC[C@@H]1CC2CCN1C[C@@H]2C#Cc1cnc2ccccc2c1 (stereo partly drawn)
L6
  pIC50: 3.77
Leishmania amazonensis [1]
  Activity: 5.9%
Plasmodium falciparum
  pIC50: 5.77
[2]
  pIC50: 5.15
Leishmania amazonensis [3]
  Activity: 40.6%
Leishmania donovani
  pIC50: 4.10
Trypanosoma cruzi
  pIC50: 4.72
Leishmania amazonensis [4]
  MIC: > 10 µM
Leishmania amazonensis [5]
  Activity: 13.7%
[6]
  pIC50: < 6.00
Leishmania amazonensis [7]
  Activity: 12.3%
Leishmania amazonensis [8]
  Activity: 27.5%

## CC(C)OC(=O)c1ccc(C2=CN3CCC2CC3)cc1
L6
  pIC50: 3.82
Leishmania amazonensis [9]
  Activity: 42.8%
Leishmania amazonensis [10]
  Activity: 12.8%
Leishmania amazonensis [11]
  Activity: 44.4%
Plasmodium falciparum
  pIC50: 4.85
[2]
  pIC50: 5.14
Leishmania donovani
  pIC50: 5.96
Trypanosoma cruzi
  pIC50: 4.64
Leishmania amazonensis [4]
  MIC: 3 µM (≈ 0.814 µg/mL)
[6]
  pIC50: < 6.00
Leishmania amazonensis [12]
  Activity: 74.5%
Leishmania amazonensis [13]
  Activity: 25.5%

## CCOC(=O)c1ccc(C2=CN3CCC2CC3)cc1
L6
  pIC50: 3.58
Leishmania amazonensis [9]
  Activity: 36.3%
Leishmania amazonensis [14]
  Activity: 13.4%
Leishmania amazonensis [10]
  Activity: 11.5%
Leishmania amazonensis [11]
  Activity: 52.2%
Plasmodium falciparum
  pIC50: 4.94
[2]
  pIC50: 4.45
Leishmania donovani
  pIC50: 6.00
Trypanosoma cruzi
  pIC50: 4.80
Leishmania amazonensis [4]
  MIC: 1 µM (≈ 0.257 µg/mL)
[6]
  pIC50: 6.74
Leishmania amazonensis [12]
  Activity: 73.4%
Leishmania amazonensis [13]
  Activity: 13.2%

## CCOC(=O)c1ccc(C#CC2(O)CN3CCC2CC3)cc1 (stereo not drawn)
L6
  pIC50: 3.77
Leishmania amazonensis [14]
  Activity: 54.6%
Leishmania amazonensis [1]
  Activity: >99%
Plasmodium falciparum
  pIC50: 5.40
[2]
  pIC50: 5.48
Leishmania donovani
  pIC50: 4.54
Trypanosoma cruzi
  pIC50: 5.25
Leishmania amazonensis [4]
  MIC: 10 µM (≈ 2.99 µg/mL)
[6]
  pIC50: 5.37
Leishmania amazonensis [12]
  Activity: 35.9%
Leishmania amazonensis [13]
  Activity: 9.5%

## CCCCCCOc1ccc(C#CC2(O)CN3CCC2CC3)cc1 (stereo not drawn)
L6
  pIC50: 4.80
Leishmania amazonensis [9]
  Activity: 65%
Leishmania amazonensis [10]
  Activity: 14.6%
Leishmania amazonensis [11]
  Activity: 20.4%
Plasmodium falciparum
  pIC50: 6.15
[2]
  pIC50: 6.30
Leishmania donovani
  pIC50: 5.33
Trypanosoma cruzi
  pIC50: 5.25
Leishmania amazonensis [4]
  MIC: 1 µM (≈ 0.327 µg/mL)
Leishmania amazonensis [12]
  Activity: >99%

## C1=C(c2cc3ccccc3s2)C2CCN1CC2
L6
  pIC50: 3.84
Leishmania amazonensis [9]
  Activity: 28.6%
Leishmania amazonensis [14]
  Activity: 15.5%
Leishmania amazonensis [10]
  Activity: 24.5%
Leishmania amazonensis [11]
  Activity: 47.9%
Plasmodium falciparum
  pIC50: 4.92
[2]
  pIC50: 5.25
Leishmania donovani
  pIC50: 5.92
Trypanosoma cruzi
  pIC50: 4.19
Leishmania amazonensis [4]
  MIC: 10 µM (≈ 2.41 µg/mL)
[6]
  pIC50: < 6.00
Leishmania amazonensis [12]
  Activity: 62.3%
Leishmania amazonensis [13]
  Activity: 22.2%
